Results from ChEMBL document CHEMBL3232978, “Efficient synthesis of novel glutamate homologues and investigation of their affinity and selectivity profile at ionotropic glutamate receptors” (Bioorg Med Chem Lett, 2014).

What was measured:
[1] = target: Glutamate receptor ionotropic, AMPA (Rattus norvegicus, UniProt P19490+P19491+P19492+P19493); experiment: Displacement of [3H]AMPA from AMPA receptor in Sprague-Dawley rat brain cortical synaptic membranes after 1 hr by liquid scintillation counting
Outline: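 Radioligand displacement in rat cortical membranes: [3H]AMPA labelled AMPA receptors and [3H]KA labelled kainate receptors. Results are reported as IC50 for displacement of the radioligand.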

[2] = target: Glutamate receptor ionotropic, AMPA (Rattus norvegicus) (UniProt P19491+P19492+P19493+P19490); experiment: Displacement of [3H]AMPA from AMPA receptor in Sprague-Dawley rat brain cortical synaptic membranes at 100 uM after 1 hr by liquid scintillation counting
Outline: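 In rat cortical membrane binding, test compounds were applied at a single concentration of 100 µM. Percent displacement of bound [3H]AMPA (AMPA sites) or [3H]KA (kainate sites) was recorded.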

[3] = target: kainate receptor (Rattus norvegicus); experiment: Displacement of [3H]KAIN from kainate receptor in Sprague-Dawley rat brain cortical synaptic membranes after 1 hr by liquid scintillation counting
[4] = system: kainate receptor (Rattus norvegicus); experiment: Displacement of [3H]KAIN from kainate receptor in Sprague-Dawley rat brain cortical synaptic membranes at 100 uM after 1 hr by liquid scintillation counting
Glutamate NMDA receptor [5] = experiment: Displacement of [3H]CGP39653 from NMDA receptor in Sprague-Dawley rat brain cortical synaptic membranes after 1 hr by liquid scintillation counting v
Outline: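 Competition binding on rat cortical membranes, with [3H]CGP39653 labelling NMDA receptor sites. Ki values were derived and expressed as mean pKi ± SEM from three independent experiments. Hill coefficients were also determined.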

Glutamate NMDA receptor [6] = experiment: Displacement of [3H]CPP from NMDA receptor in Sprague-Dawley rat brain cortical synaptic membranes after 1 hr by liquid scintillation counting v

IC50 [1] [µM]	inhibition [2] [%]	IC50 [3] [µM]	inhibition [4] [%]	Ki (Glutamate NMDA receptor [5]) [µM]	Ki (Glutamate NMDA receptor [6]) [µM]	SMILES
> 100	5	> 100	5	32	–	N[C@H](CCCc1ccccc1C(=O)O)C(=O)O
> 100	5	> 100	5	14	–	N[C@H](CCCc1cscc1C(=O)O)C(=O)O
–	–	–	–	–	13	N[C@H](CCCC(=O)O)C(=O)O
> 100	5	> 100	5	> 100	–	N[C@H](C/C=C/c1ccccc1C(=O)O)C(=O)O
> 100	5	> 100	5	52	–	N[C@H](C/C=C/c1cscc1C(=O)O)C(=O)O
